Screening results as filed in PubChem.
Most compounds without a hit are left out; they make up all but 5.8% or so of the library.
IDH1 mut inh: inhibitors of human IDH1 R132H; IDH1 R132H reductase, diaphorase/resazurin fluorescence, 60 min; inhibition, % at 10 µM; 70,000 tested, 0.18% active; AID 624101; in the data active = inhibition above about 34%
Pf Dd2 inh: P. falciparum Dd2 growth inhibition; activity change, % at 10 µM; SYBR Green, 72 h; hits give low values; 94,000 tested, 2.3% active; in the data active = activity change below about -80%
T cruzi growth-1: blocks T. cruzi growth in NIH3T3 culture; 77,000 tested, 5.9% active; inhibition, % at 8.34 µM; T. cruzi beta-gal in NIH3T3, GalScreen luminescence, 90 h;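 active = mean inhibition above about 93%, with at least 55% of replicates each passing it, limit read from the data, passing the limit was not always enough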
KDM4C inh: KDM4C (human) demethylase inhibition | GST-KDM4C 2-372, H3K9me3 peptide, LANCE TR-FRET | inhibition, % at 12.5 µM | 96,000 tested, 0.15% active;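 active = mean replicate inhibition above about 25%, with at least 55% of replicates also reaching it, limit read from the data, passing the limit was not always enough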
Target sequence (Q9H3R0 2-372 limits assumed): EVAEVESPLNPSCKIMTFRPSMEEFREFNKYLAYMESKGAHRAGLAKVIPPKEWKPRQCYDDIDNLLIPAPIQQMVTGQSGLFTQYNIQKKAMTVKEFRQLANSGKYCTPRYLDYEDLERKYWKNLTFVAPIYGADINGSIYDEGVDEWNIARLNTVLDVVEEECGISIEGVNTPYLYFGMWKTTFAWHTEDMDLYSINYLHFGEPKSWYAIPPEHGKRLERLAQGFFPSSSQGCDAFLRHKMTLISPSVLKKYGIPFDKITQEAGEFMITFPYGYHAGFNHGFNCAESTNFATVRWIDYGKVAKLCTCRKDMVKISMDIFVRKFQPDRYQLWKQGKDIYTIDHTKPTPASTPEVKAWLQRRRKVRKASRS
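Test system – GST-tagged GASC-1 (JMJD2C) catalytic fragment, aa 2-372 · Medium – HEPES buffer, pH 7.5, plus ascorbate · Reagent – H3K9me3 peptide with Fe(II)/2OG · Compound – one test concentration per compound · Timing – 30 min reaction, 60 min detection, RT · Technique – TR-FRET with Eu antibody and ULight streptavidin, EDTA stop · Read-out basis – inhibition from TR-FRET ratio decrease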
T cruzi growth-2: Trypanosoma cruzi proliferation inhibition. shares compounds with T cruzi growth-1. T. cruzi beta-gal in NIH3T3, GalScreen luminescence, 90 h. inhibition, % at 8.35 µM. 5,600 tested, 72% active;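 active = mean replicate inhibition above about 95% and at least 55% of replicates individually reaching it, limit read from the data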
T cruzi growth-3: blocks T. cruzi growth in NIH3T3 host cells. shares compounds with T cruzi growth-1. inhibition, % at 2.09 µM. AID 651740. 5,600 tested, 21% active. T. cruzi beta-gal in NIH3T3, GalScreen luminescence, 90 h;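 active = mean inhibition above about 95%, with at least 55% of replicates also reaching it, limit read from the data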
NIH3T3 tox: cytotoxicity in mouse NIH/3T3 fibroblasts; 5,600 tested, 14% active; cytotoxicity (signal decrease), % at 8.35 µM; NIH/3T3 viability, CellTiter-Glo ATP luminescence, 90 h; shares compounds with T cruzi growth-1;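 active = mean signal decrease across replicates above about 35% based on untreated-well scatter, with enough replicates individually passing, limit read from the data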
NIH3T3 tox 2: NIH/3T3 (mouse) viability loss. 5,600 tested, 56% active. NIH/3T3 viability, CellTiter-Glo ATP luminescence, 90 h. shares compounds with T cruzi growth-1. inhibition, % at 24.9 µM;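 active = mean loss of cell viability signal at or above a set limit, and enough replicates individually reaching it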
Numbers stand for hits; 0 = inactive; - = not tested or not shown.

SMILES	IDH1 mut inh	Pf Dd2 inh	T cruzi growth-1	KDM4C inh	T cruzi growth-2	T cruzi growth-3	NIH3T3 tox	NIH3T3 tox 2
O=C(Nc1ccccc1Cl)N1C[C@H]2[C@@H](c3ccccc31)[C@@H](CO)N2Cc1ccccc1	-	0	0	0	-	-	-	-
COc1ccccc1CNC(=O)C[C@H]1CC[C@H](NC(C)=O)[C@H](CO)O1	0	0	0	0	-	-	-	-
Cc1ccccc1S(=O)(=O)N(C)C[C@@H]1OCc2cnnn2CCCC(=O)N([C@H](C)CO)C[C@H]1C	0	0	0	0	-	-	-	-
COc1ccc(C#Cc2ccc([C@H]3[C@@H](CO)N4CCCCN(C(=O)Nc5ccccc5)C[C@@H]34)cc2)cc1	-	0	125	0	111	114	0	30
CC(C)(O)C#Cc1ccc([C@@H]2[C@@H](CO)N3CCCCN(C(=O)c4cccc(F)c4)C[C@@H]23)cc1	-	0	113	0	0	0	0	0
